≈ marks a conversion by molar mass, not a printed value. Entries after “also recorded” stand apart in the source; their conditions may differ. Blank lines part the entries; values can stand above or below the compound they belong to.
Legend:
[1] = Brain distribution of DOX after iv injection; format: in vivo; settings: ICR mice, iv 2.5 mg DOX/kg
[2] = Saturated solubility of DOX in PBS; format: physicochemical; settings: phosphate-buffered saline (PBS), pH 7.2, aqueous buffer
[3] = In vivo imaging of DiR-loaded micelles; settings: nude mice, free dye (not shown)
Summary of the method: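 DiR physically entrapped in CS-SA micelles. Anesthetized nude mice were dosed via tail vein at 25 mg CS-SA/kg. Whole-body fluorescence was imaged at set time points after injection. The brain was excised 0.5 h post-injection for ex vivo fluorescence imaging, with a blank brain as negative control.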

SMILES: COc1cccc2c1C(=O)c1c(O)c3c(c(O)c1C2=O)C[C@@](O)(C(=O)CO)C[C@@H]3O[C@H]1C[C@H](N)[C@H](O)[C@H](C)O1.Cl [DOX · HCl, DOX hydrochloride]
drug detection in brain [1]: not detected in brain; also recorded: no drug signal was detected in brain

solubility [2]: 76 µg/mL (≈ 140 µM)
SMILES: COc1cccc2c1C(=O)c1c(O)c3c(c(O)c1C2=O)C[C@@](O)(C(=O)CO)C[C@@H]3O[C@H]1C[C@H](N)[C@H](O)[C@H](C)O1 [DOX, Doxorubicin]

fluorescence in brain [3]: fluorescence was not seen in brain
SMILES: CCCCCCCCCCCCCCCCCCN1/C(=C/C=C/C=C/C=C/C2=[N+](CCCCCCCCCCCCCCCCCC)c3ccccc3C2(C)C)C(C)(C)c2ccccc21.[I-] [DiR]
